Assay results from different studies.
Compare with care: the assays were run in different laboratories.
BCKDK: Branched-chain alpha-ketoacid dehydrogenase kinase (BCKDK, Homo sapiens, UniProt O14874)
ABCB1: ATP-dependent translocase ABCB1 (ABCB1, Homo sapiens, UniProt P08183)
OPRM1: Mu-type opioid receptor (OPRM1, Homo sapiens, UniProt P35372)
murD: UDP-N-acetylmuramoylalanine--D-glutamate ligase (murD, Escherichia coli K-12, UniProt P14900)
ALOX5: Polyunsaturated fatty acid 5-lipoxygenase (ALOX5, Homo sapiens, UniProt P09917)
PTPN7: Tyrosine-protein phosphatase non-receptor type 7 (PTPN7, Homo sapiens, UniProt P35236)
HDAC8: Histone deacetylase 8 (HDAC8, Homo sapiens, UniProt Q9BY41)

CCCc1nc2c(n1Cc1ccc(-c3ccccc3-c3nnn[nH]3)cc1)C(=O)CCCC2
IC50 (BCKDK; enzyme activity, inhibitor): 0.68 µM

C=CC(=O)Nc1cc(Nc2nccc(Nc3cc(Cl)c(F)cc3C(C)(C)O)n2)c(OC)cc1N1CC[C@@H](N(C)C)C1
IC50 (Tyrosine-protein kinase Yes (YES1, Homo sapiens, UniProt P07947); enzyme activity, inhibitor; with preincubation): 2.9 µM

CC1=CC[C@H]2[C@@H]([C@@H]1CC[C@H]1[C@]3(C)CC[C@H](O)C(C)(C)O[C@H]3CC[C@]1(C)O)C(C)(C)CC[C@]2(C)O
IC50 (ABCB1; transporter efflux, inhibitor, fluorescence; KB-V1; 10 min): 50 to 100 µM

CCCCc1nc(C)c(CC(=S)N(C)C)c(=O)n1Cc1ccc(-c2ccccc2-c2nnn[nH]2)cc1
IC50 (BCKDK; enzyme activity, inhibitor): 51.9 µM

CCOCc1nc(O)c(-c2nnc(Cc3ccc(Cl)cn3)o2)c(O)c1-c1c(OC)cccc1OC
IC50 (OPRM1; ligand displacement, radioligand): > 30 µM

Cc1ccc(-c2cc(-c3ccc(-c4ccc(C(=O)O)cc4)[nH]3)nc3c(C(C)C)cccc23)cc1
IC50 (Retinoic acid receptor gamma (RARG, Homo sapiens, UniProt P13631); reporter gene, antagonist): > 3.3 µM

O=C(Nc1ccccc1C=NNS(=O)(=O)c1ccc2ccccc2c1)c1cc([N+](=O)[O-])cc([N+](=O)[O-])c1
IC50 (murD; enzyme activity, inhibitor, absorbance): 49 µM

C=C(C)[C@@H]1CCC(C)=C[C@H]1c1c(O)cc(CCCCC)cc1O
IC50 (ALOX5; enzyme activity in cells, inhibitor): > 10 µM

CCCCCCCCCCCCCCCc1cccc(O)c1C(=O)O
IC50 (Histone acetyltransferase KAT2B (KAT2B, Homo sapiens, UniProt Q92831); enzyme activity, inhibitor, radiometric): > 200 µM

CNC(=O)c1cc2c(Oc3ccc(NC(=O)C4(C(=O)Nc5ccc(F)cc5)CC4)cc3)ccnc2cc1OC
IC50 (Tyrosine-protein kinase Srms (SRMS, Homo sapiens, UniProt Q9H3Y6); enzyme activity, inhibitor, radiometric): 0.01 µM

CCn1ncc2c1-c1cnc(N)c(c1)O[C@H](C)c1cc(F)ccc1-c1nn(C)nc1C2
IC50 (Ephrin type-A receptor 6 (EPHA6, Homo sapiens, UniProt Q9UF33); enzyme activity, inhibitor, radiometric): 0.116 µM

CCCCCc1cc(O)c(C/C=C(\C)CCC=C(C)C)c(O)c1
IC50 (ALOX5; enzyme activity in cells, inhibitor): 2 µM

O=C(Nc1ccc(C=NNS(=O)(=O)c2ccc3ccccc3c2)cc1)c1ccccc1Br
IC50 (murD; enzyme activity, inhibitor, absorbance): 55 µM

CC[C@H](C)[C@H](NC(C)=O)C(=O)N[C@@H](CCC(=O)O)C(=O)N[C@H](C(=O)N[C@H](C=O)CC(=O)O)[C@@H](C)O
IC50 (Caspase-5 (CASP5, Homo sapiens, UniProt P51878); enzyme activity, inhibitor): 0.00644 µM

CCCC[C@H](NC(=O)[C@H](C)c1c(C)[nH]c2ccc(O)cc12)c1ncc(-c2cc3ccccc3nc2OC)[nH]1
IC50 (OPRM1; cell-free assay): 4.61 µM

C[C@@H]1CCO[C@H]2Cn3cc(C(=O)NCc4ccc(F)cc4F)c(=O)c(O)c3C(=O)N12
IC50 (Multidrug and toxin extrusion protein 2 (SLC47A2, Homo sapiens, UniProt Q86VL8); transporter uptake, inhibitor, radiometric; HEK293; 5 min, pH 8.5): 24.8 µM

CN[C@H]1CC[C@@H](c2ccc(Cl)c(Cl)c2)c2ccccc21
IC50 (PTPN7; enzyme activity, inhibitor, fluorescence): 110 µM

N[C@@H](CC(=O)N1CCN(C(c2ccc(F)cc2)c2ccc(F)cc2)CC1)C(=O)N1Cc2ccccc2C1
IC50 (Dipeptidyl peptidase 8 (Homo sapiens, UniProt Q6V1X1); enzyme activity, inhibitor): 0.128 µM

CC/C=C\C/C=C\C/C=C\C/C=C\C/C=C\CCCC(=O)O
IC50 (DNA polymerase (POLA1, Bos taurus, UniProt A0AAA9TD94); enzyme activity, inhibitor): 32.1 µM

CCN(CC)CCNC(=O)c1c(C)[nH]c(/C=C2\C(=O)Nc3ccc(F)cc32)c1C
IC50 (ABCB1; transporter efflux, inhibitor; LLC-PK1; 1 h): 6.7 µM

Cc1nccc2c1c(=O)n(C)c1cc(OC[C@@H](N)CC(C)C)c(C#N)cc21
IC50 (OPRM1; cell-free assay): > 30 µM

COC(=O)[C@]1(O)C[C@@H](O)[C@@H](O)[C@H](OC(=O)/C=C/c2ccc(O)c(O)c2)C1
IC50 (HDAC8; enzyme activity, inhibitor): 8.22 µM

O=C(Nc1ccccc1C=NNS(=O)(=O)c1ccc2ccccc2c1)c1ccc([N+](=O)[O-])cc1
IC50 (murD; enzyme activity, inhibitor, absorbance): 43 µM

CCOc1nc2cccc(C(=O)O)c2n1Cc1ccc(-c2ccccc2-c2nnn[nH]2)cc1
IC50 (BCKDK; enzyme activity, inhibitor): 4.28 µM

C=C(C)[C@@H]1CCC(C)=C[C@H]1c1c(O)cc(CCC)cc1O
IC50 (ALOX5; enzyme activity in cells, inhibitor): 7.6 µM

O=C1c2ccccc2-c2cccc3cccc1c23
IC50 (PTPN7; enzyme activity, inhibitor, fluorescence): 35 µM

NC(=O)c1ccc[n+]([C@@H]2O[C@H](COP(=O)([O-])OP(=O)(O)OC[C@H]3O[C@@H](n4cnc5c(N)ncnc54)[C@H](O)[C@@H]3O)[C@@H](O)[C@H]2O)c1
IC50 (Protein mono-ADP-ribosyltransferase PARP10 (PARP10, Homo sapiens, UniProt Q53GL7); enzyme activity, inhibitor): 456 µM

CCCCC1=NC2(CCCC2)C(=O)N1Cc1ccc(-c2ccccc2-c2nnn[nH]2)cc1
IC50 (BCKDK; enzyme activity, inhibitor): 32.9 µM

CSCC[C@H](NC(=O)[C@H](Cc1c[nH]c2ccccc12)NC(=O)CNC(=O)[C@H](Cc1ccc(O)cc1)NC(=O)[C@H](C)NC(=O)[C@@H](CCC(=O)O)NC(=O)CN1CCN(CC(=O)O)CCN(CC(=O)O)CCN(CC(=O)O)CC1)C(=O)N[C@@H](CC(=O)O)C(=O)N[C@@H](Cc1cccc2ccccc12)C(N)=O
IC50 (Gastrin/cholecystokinin type B receptor (Rattus norvegicus, UniProt P30553); ligand displacement, radioligand): 0.00192 µM

O=C1NC(=O)/C(=C/c2ccc(OCCNc3nc4c(cnn4C4CCCC4)c(=O)[nH]3)c(F)c2)S1
IC50 (High affinity cAMP-specific and IBMX-insensitive 3',5'-cyclic phosphodiesterase 8A (PDE8A, Homo sapiens, UniProt O60658); enzyme activity, inhibitor): 0.199 µM

CN1CCN(c2ccc(Nc3ncc4cc(C#N)c(=O)n(C5CCCC5)c4n3)cc2)CC1
IC50 (TGF-beta receptor type-2 (TGFBR2, Homo sapiens, UniProt P37173); enzyme activity, inhibitor): 0.123 µM

O=c1cc(-c2ccc(O)c(O)c2)oc2cc(O)cc(O)c12
IC50 (HDAC8; enzyme activity, inhibitor): 6.91 µM

CCCc1nc(C(C)(C)O)c(C(=O)O)n1Cc1ccc(-c2ccccc2-c2nnn[nH]2)cc1
IC50 (BCKDK; enzyme activity, inhibitor): 198 µM

O=C(NO)c1ccc(NC(=O)C2(c3ccc(F)cc3)CCCC2)c(F)c1
IC50 (Histone deacetylase 1 (HDAC1, Homo sapiens, UniProt Q13547); enzyme activity, inhibitor): 0.204 µM
